In ChEMBL document CHEMBL1132422, “Synthesis and evaluation of 2-amino-9-(1, 3-dihydroxy-2-propoxymethyl)- 6-fluoropurine mono- and diesters as potential prodrugs of ganciclovir” (J Med Chem, 1999):
≈ marks a conversion by molar mass, not a printed value.

What was measured:
HEL 299 = experiment: In vitro cytotoxicity of the compound (Concentration required to reduce OD value by 50%) in human embryonic lung fibroblast(HEL 299) cells determined by MTT assay.; format: functional
Outline: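 HEL 299 cells seeded at 1 × 10^4 cells/well in EMEM and grown 24 h, then exposed to compound at various concentrations for 4 days at 37 °C, 5% CO2. MTT added for 4 h, formazan dissolved in DMSO, OD read at 540 nm. CC50 from probit dose-response; quadruplicate, repeated twice.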

[1] = Compound was tested for its half life period at pH 7.4 using Sodium phosphate buffer; format: ADME
Outline: (§1)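 Compound incubated in buffer (HCl/NaCl at pH 1.2; sodium phosphate at pH 6.0, 7.4, 8.0), sampled and analysed by C18 reversed-phase HPLC. Gradient: 10 min 100% 0.1% phosphoric acid, 25 min linear to 45% of 80% MeCN/0.1% phosphoric acid, then 4 min isocratic, at 1 mL/min. UV detection at 245 nm. Half-life derived from remaining parent compound.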

[2] = Compound was tested for its half life period at pH 6.0 using Sodium phosphate buffer; format: ADME; outline: as §1
[3] = Compound was tested for its half life period at pH 1.2 using HCl/NaCl buffer; format: ADME; outline: as §1
[4] = Compound was tested for solubility in water at 25 degree C; format: ADME; details: read-out: S
Outline: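 Saturated aqueous solution of compound; UV absorbance at 245 nm compared against a standard curve to give solubility.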

[5] = Compound was tested for its half life period at pH 8.0 using Sodium phosphate buffer; format: ADME; outline: as §1
Rattus norvegicus = experiment: Total amount of Ganciclovir recovered in the urine over a 48 hr period after an oral dose of 0.1 mmol/kg to male SD rat; format: functional
Outline: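 Single oral dose of 0.1 mmol/kg given to two male Sprague-Dawley rats (200-250 g). Urine collected for 48 h in metabolic cages, and total ganciclovir measured by C18 reversed-phase HPLC.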

Human betaherpesvirus 5 = experiment: In vitro antiviral (HCMV-AD169) activity of the compound (Concentration required to reduce 50% of the plaques) determined by plaque reduction assay.; format: functional, cell-based; details: Human betaherpesvirus 5, AD169, HEL 299
Outline: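 Confluent cells infected with about 50 PFU HCMV AD-169 per well, 1 h adsorption at 37 °C, 5% CO2. Inoculum replaced with EMEM containing 2% FBS, 1% methyl cellulose and compound at various concentrations. After 10 days, plaques fixed in methanol, stained with crystal violet and counted. EC50 from probit dose-response; quadruplicate, repeated twice.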

Compound	half-life [1]	half-life [2]	half-life [3]	solubility [4]	half-life [5]	EC50 (Human betaherpesvirus 5)	CC50 (HEL 299)	Ganciclovir recovered in urine over 48 h (% of dose) (Rattus norvegicus)	Dose (Rattus norvegicus)
CCC(=O)OCC(CO)OCn1cnc2c(F)nc(N)nc21 (configuration not stated)	408 h	37 days	1 h	19000 µg/mL (≈ 60.6 mM)	168 h	> 100 µM	> 100 µM	–	39%
Nc1nc2c(ncn2COC(CO)CO)c(=O)[nH]1 [GANCICLOVIR]	–	–	–	4300 µg/mL (≈ 16.8 mM)	–	0.63 µM	> 100 µM	3%	–
CCCC(=O)OCC(CO)OCn1cnc2c(F)nc(N)nc21 (configuration not stated)	504 h	51 days	1.15 h	19400 µg/mL (≈ 59.3 mM)	288 h	> 100 µM	> 100 µM	41%	–
CC(C)OCC(COC(C)C)OCn1cnc2cnc(N)nc21 [ROCICLOVIR]	–	–	–	–	–	–	–	14%	–
CCCC(=O)OCC(COC(=O)CCC)OCn1cnc2c(F)nc(N)nc21	264 h	39 days	1.08 h	600 µg/mL (≈ 1.51 mM)	96 h	> 100 µM	> 100 µM	35%	–
Nc1nc(F)c2ncn(COC(CO)CO)c2n1	1660 h	107 days	1.03 h	11300 µg/mL (≈ 43.9 mM)	720 h	> 100 µM	> 100 µM	8%	–

Further lines, with some results ahead:

half-life [1]	half-life [2]	half-life [3]	solubility [4]	half-life [5]	EC50 (Human betaherpesvirus 5)	Compound	CC50 (HEL 299)	Ganciclovir recovered in urine over 48 h (% of dose) (Rattus norvegicus)	Dose (Rattus norvegicus)
336 h	56 days	1.02 h	44400 µg/mL (≈ 148 mM)	168 h	> 100 µM	CC(=O)OCC(CO)OCn1cnc2c(F)nc(N)nc21 (configuration not stated)	> 100 µM	29%	–
168 h	35 days	1.38 h	700 µg/mL (≈ 1.9 mM)	48 h	> 100 µM	CCC(=O)OCC(COC(=O)CC)OCn1cnc2c(F)nc(N)nc21	> 100 µM	35%	–
168 h	29 days	1.23 h	400 µg/mL (≈ 1.01 mM)	120 h	> 100 µM	CC(C)C(=O)OCC(COC(=O)C(C)C)OCn1cnc2c(F)nc(N)nc21	> 100 µM	42%	–
192 h	30 days	1.03 h	4200 µg/mL (≈ 12.3 mM)	72 h	> 100 µM	CC(=O)OCC(COC(C)=O)OCn1cnc2c(F)nc(N)nc21	> 100 µM	41%	–
768 h	56 days	1.08 h	5700 µg/mL (≈ 17.4 mM)	336 h	> 100 µM	CC(C)C(=O)OCC(CO)OCn1cnc2c(F)nc(N)nc21 (configuration not stated)	> 100 µM	45%	–
